According to ChEMBL document CHEMBL2375244 (J Med Chem, 2013):
The source made the active and inactive calls. The rule behind the calls is not given here.

Legend:
CDK2/Cyclin A2 [1] = molecular target: T1, CDK2/Cyclin A2 (Homo sapiens, UniProt P24941); assay: Inhibition of CDK2/Cyclin A (unknown origin)-mediated phosphorylation of peptide substrate incubated for 15 mins prior to substrate addition measured after 90 mins by P33-radiolabeled assay; type: protein-complex assay
BT-549 = assay: Cytotoxicity against human BT549 cells after 72 hrs by resazurin/resorufin-based fluorescence assay; type: functional, cell-based; settings: BT-549, 72 h
How it was run: (§1)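 CellTiter-Blue viability: 1200 cells per well seeded, incubated overnight at 37 °C, 5% CO₂; drugs serially diluted 2:3 in medium, four replicate wells per concentration plus four diluent-only control wells; 72 h exposure; resazurin reduction to resorufin read by fluorescence (579 nm ex/584 nm em). IC50 is the average of three data sets, each using nine concentrations between 0.004 μM and 12.5 μM.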

[2] = molecular target: Serine/threonine-protein kinase TAO1 (Homo sapiens) (UniProt Q7L7X3); assay: Inhibition of human TAO1 at 0.1 uM incubated for 15 mins prior to substrate addition measured after 90 mins by P33-radiolabeled assay relative to control
Sequence of Serine/threonine-protein kinase TAO1 (Homo sapiens) (Q7L7X3 whole entry): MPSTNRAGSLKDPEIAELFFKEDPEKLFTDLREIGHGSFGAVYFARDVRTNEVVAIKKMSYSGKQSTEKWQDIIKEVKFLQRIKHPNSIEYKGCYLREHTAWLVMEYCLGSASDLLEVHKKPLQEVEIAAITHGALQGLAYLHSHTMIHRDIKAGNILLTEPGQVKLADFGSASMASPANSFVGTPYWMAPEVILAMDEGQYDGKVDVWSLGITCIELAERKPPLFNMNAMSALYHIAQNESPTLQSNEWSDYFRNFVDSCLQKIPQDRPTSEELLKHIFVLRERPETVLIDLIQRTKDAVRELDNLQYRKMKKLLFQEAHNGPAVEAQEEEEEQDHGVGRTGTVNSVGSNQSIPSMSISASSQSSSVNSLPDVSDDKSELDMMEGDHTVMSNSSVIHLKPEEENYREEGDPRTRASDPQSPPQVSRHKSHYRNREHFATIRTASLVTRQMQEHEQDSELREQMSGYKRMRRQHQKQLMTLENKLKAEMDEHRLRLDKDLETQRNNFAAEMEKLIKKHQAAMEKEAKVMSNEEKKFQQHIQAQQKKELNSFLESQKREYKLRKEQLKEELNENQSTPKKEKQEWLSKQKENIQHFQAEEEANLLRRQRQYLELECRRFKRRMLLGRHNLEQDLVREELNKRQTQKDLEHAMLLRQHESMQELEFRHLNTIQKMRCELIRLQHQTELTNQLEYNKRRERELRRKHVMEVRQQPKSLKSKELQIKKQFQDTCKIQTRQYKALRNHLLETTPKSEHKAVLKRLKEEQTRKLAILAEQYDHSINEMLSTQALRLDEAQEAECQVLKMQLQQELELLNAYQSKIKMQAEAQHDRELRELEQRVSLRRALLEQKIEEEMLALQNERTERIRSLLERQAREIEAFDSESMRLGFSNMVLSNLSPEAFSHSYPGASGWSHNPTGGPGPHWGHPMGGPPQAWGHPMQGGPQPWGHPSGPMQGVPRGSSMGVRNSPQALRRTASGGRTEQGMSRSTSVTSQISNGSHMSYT

[3] = molecular target: CDK6/cyclin D1 (Homo sapiens) (UniProt P24385+Q00534); assay: Inhibition of human CDK6/Cyclin D1 at 0.1 uM incubated for 15 mins prior to substrate addition measured after 90 mins by P33-radiolabeled assay relative to control; type: protein-complex assay
CDK1/Cyclin A = CDK1/Cyclin A (Homo sapiens, UniProt P06493); assay: Inhibition of CDK1/Cyclin A (unknown origin)-mediated phosphorylation of peptide substrate incubated for 15 mins prior to substrate addition measured after 90 mins by P33-radiolabeled assay; type: protein-complex assay
Sequence of CDK1/Cyclin A (P06493 whole entry): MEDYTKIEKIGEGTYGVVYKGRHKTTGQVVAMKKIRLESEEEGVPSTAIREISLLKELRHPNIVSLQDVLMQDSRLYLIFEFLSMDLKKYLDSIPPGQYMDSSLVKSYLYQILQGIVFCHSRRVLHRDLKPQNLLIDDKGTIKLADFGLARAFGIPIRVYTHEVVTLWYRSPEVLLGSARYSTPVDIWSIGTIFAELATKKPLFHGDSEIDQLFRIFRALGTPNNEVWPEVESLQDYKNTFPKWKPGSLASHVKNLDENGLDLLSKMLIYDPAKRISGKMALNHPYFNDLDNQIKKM
Sequence of CDK1/Cyclin A (P20248 whole entry, further chain): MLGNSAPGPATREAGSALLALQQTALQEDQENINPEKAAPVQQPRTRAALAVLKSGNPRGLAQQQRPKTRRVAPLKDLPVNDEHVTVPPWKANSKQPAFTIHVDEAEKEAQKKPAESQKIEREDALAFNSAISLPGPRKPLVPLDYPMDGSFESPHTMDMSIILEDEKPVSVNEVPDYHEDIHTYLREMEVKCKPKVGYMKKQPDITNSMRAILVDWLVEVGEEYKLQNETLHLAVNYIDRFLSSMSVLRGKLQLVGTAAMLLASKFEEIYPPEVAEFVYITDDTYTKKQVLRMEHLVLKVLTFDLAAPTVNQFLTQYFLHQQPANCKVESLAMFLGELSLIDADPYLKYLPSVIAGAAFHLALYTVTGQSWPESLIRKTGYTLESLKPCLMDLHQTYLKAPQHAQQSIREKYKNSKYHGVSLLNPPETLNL

[4] = molecular target: CDK6/cyclin D3 (Homo sapiens) (UniProt P30281+Q00534); assay: Inhibition of human CDK6/Cyclin D3 at 0.1 uM incubated for 15 mins prior to substrate addition measured after 90 mins by P33-radiolabeled assay relative to control; type: protein-complex assay
[5] = molecular target: Cyclin-dependent kinase 4/cyclin D1 (Homo sapiens) (UniProt P11802+P24385); assay: Inhibition of human CDK4/Cyclin D1 at 0.1 uM incubated for 15 mins prior to substrate addition measured after 90 mins by P33-radiolabeled assay relative to control; type: protein-complex assay
[6] = molecular target: CDK9/cyclin T1 (Homo sapiens) (UniProt O60563+P50750); assay: Inhibition of human CDK9/CyclinT1 at 0.1 uM incubated for 15 mins prior to substrate addition measured after 90 mins by P33-radiolabeled assay relative to control; type: protein-complex assay
How it was run: (§2)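 Kinome profiling (339-kinase panel) by a contract lab using a P33-radiolabel assay. Each kinase was tested at a single compound concentration of 0.1 μM, in duplicate, with ATP at 10 μM.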

[7] = Cytotoxicity against human RPMI18226 cells after 72 hrs by resazurin/resorufin-based fluorescence assay; type: functional, cell-based; settings: RPMI18226, 72 h
[8] = Cytotoxicity against mouse TM4 cells after 72 hrs by MTT assay; type: functional, cell-based; settings: TM4, 72 h
How it was run: (§3)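 Cells kept in RPMI or DMEM with 10% FBS at 37 °C, 5% CO₂ and allowed to attach overnight; 72 h with increasing inhibitor concentrations; then 1 mg/mL MTT for 3 h, DMSO solubilisation, OD read at 540 nm. Testis lines had culture conditions adapted to them. Dose-response in triplicate, 9 concentrations between 0.02 and 100 μM, averaged.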

A673 [9] = assay: Cytotoxicity against human A673 cells after 72 hrs by resazurin/resorufin-based fluorescence assay; type: functional, cell-based; settings: A673, 72 h
CDK2/Cyclin A2 [10] = molecular target: T1, CDK2/Cyclin A2; assay: Inhibition of human CDK2/Cyclin A2 using PKTPKKAKKL as substrate by fluorescence assay; type: protein-complex assay
[11] = molecular target: Cyclin-dependent kinase 5/CDK5 activator 1 (Homo sapiens, UniProt Q00535); assay: Inhibition of CDK5/P25 (unknown origin)-mediated phosphorylation of peptide substrate incubated for 15 mins prior to substrate addition measured after 90 mins by P33-radiolabeled assay; type: protein-complex assay
Sequence of Cyclin-dependent kinase 5/CDK5 activator 1 (Q00535 whole entry): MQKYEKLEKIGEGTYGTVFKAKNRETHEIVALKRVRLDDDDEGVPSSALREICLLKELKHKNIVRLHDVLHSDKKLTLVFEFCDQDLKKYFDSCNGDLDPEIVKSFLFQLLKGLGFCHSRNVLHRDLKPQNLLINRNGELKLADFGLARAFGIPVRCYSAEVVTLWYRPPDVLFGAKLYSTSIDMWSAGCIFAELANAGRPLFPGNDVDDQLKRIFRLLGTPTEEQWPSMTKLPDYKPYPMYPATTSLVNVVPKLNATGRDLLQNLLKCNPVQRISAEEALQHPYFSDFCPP
Sequence of Cyclin-dependent kinase 5/CDK5 activator 1 (Q15078 whole entry, further chain): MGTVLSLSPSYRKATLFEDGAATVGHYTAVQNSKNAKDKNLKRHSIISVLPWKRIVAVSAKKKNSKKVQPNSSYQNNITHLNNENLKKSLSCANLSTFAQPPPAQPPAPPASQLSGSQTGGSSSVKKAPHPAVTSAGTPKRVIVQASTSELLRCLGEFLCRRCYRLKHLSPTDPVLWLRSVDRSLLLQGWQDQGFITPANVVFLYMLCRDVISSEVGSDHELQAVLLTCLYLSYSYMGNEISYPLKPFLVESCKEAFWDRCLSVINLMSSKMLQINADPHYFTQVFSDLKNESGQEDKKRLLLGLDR

A673 [12] = assay: Induction of apoptosis in human A673 cells assessed as caspase-3 activation after 24 hrs by luminescence assay; type: functional, cell-based; settings: A673, 24 h
How it was run: (§4)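 Caspase-3/7 activation measured with a Caspase-Glo 3/7 luminescent assay. Cells were plated as for the high-throughput viability assay and exposed for 24 h to serial dilutions. EC50 was obtained from the dose-response.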

[13] = molecular target: CDK9/Cyclin K (Homo sapiens) (UniProt P50750+O75909); assay: Inhibition of human CDK9/Cyclin K at 0.1 uM incubated for 15 mins prior to substrate addition measured after 90 mins by P33-radiolabeled assay relative to control; type: protein-complex assay; how it was run: as §2
A673 [14] = assay: Induction of apoptosis in human A673 cells assessed as caspase-3 activation at 0.05 uM to 5 uM after 24 hrs by luminescence assay relative to control; type: functional; how it was run: as §4
[15] = molecular target: Glycogen synthase kinase-3 beta (Homo sapiens, UniProt P49841); assay: Inhibition of GSK3beta (unknown origin)-mediated phosphorylation of peptide substrate incubated for 15 mins prior to substrate addition measured after 90 mins by P33-radiolabeled assay
Sequence of Glycogen synthase kinase-3 beta (P49841 whole entry): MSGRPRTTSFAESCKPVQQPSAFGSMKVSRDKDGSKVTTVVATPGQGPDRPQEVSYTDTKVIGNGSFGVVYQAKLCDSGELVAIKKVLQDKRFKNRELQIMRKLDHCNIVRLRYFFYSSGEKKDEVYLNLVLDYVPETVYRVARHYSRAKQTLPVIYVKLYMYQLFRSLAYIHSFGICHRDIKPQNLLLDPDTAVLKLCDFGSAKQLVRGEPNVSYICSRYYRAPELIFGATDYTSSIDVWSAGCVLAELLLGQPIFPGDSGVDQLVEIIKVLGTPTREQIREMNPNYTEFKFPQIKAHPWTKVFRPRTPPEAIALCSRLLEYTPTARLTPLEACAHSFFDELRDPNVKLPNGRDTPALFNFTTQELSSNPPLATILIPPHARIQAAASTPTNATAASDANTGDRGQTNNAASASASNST

NCI-H929 = assay: Induction of apoptosis in human NCI-H929 cells assessed as increase in cleaved caspase-3 level at […] after 24 hrs by FACS flow cytometric analysis relative to control; type: functional
[16] = molecular target: Mitogen-activated protein kinase 15 (Homo sapiens) (UniProt Q8TD08); assay: Inhibition of human ERK7 at 0.1 uM incubated for 15 mins prior to substrate addition measured after 90 mins by P33-radiolabeled assay relative to control
Sequence of Mitogen-activated protein kinase 15 (Homo sapiens) (Q8TD08 whole entry): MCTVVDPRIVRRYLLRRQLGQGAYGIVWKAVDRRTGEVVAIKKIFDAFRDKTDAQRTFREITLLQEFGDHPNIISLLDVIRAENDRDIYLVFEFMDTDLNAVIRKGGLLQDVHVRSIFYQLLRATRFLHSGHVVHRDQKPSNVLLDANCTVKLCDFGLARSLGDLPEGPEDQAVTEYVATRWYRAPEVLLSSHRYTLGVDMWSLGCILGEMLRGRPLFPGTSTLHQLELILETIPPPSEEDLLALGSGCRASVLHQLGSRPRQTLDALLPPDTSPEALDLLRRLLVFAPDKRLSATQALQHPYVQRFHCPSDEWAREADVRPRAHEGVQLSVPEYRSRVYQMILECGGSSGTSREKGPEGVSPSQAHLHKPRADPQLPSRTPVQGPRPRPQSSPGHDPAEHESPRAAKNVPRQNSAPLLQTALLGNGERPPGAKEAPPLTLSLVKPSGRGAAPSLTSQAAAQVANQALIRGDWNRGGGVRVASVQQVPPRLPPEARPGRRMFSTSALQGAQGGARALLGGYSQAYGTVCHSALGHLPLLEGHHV

[17] = molecular target: Dual specificity protein kinase CLK1 (Homo sapiens) (UniProt P49759); assay: Inhibition of human CLK1 at 0.1 uM incubated for 15 mins prior to substrate addition measured after 90 mins by P33-radiolabeled assay relative to control
Sequence of Dual specificity protein kinase CLK1 (Homo sapiens) (P49759 whole entry, looked up): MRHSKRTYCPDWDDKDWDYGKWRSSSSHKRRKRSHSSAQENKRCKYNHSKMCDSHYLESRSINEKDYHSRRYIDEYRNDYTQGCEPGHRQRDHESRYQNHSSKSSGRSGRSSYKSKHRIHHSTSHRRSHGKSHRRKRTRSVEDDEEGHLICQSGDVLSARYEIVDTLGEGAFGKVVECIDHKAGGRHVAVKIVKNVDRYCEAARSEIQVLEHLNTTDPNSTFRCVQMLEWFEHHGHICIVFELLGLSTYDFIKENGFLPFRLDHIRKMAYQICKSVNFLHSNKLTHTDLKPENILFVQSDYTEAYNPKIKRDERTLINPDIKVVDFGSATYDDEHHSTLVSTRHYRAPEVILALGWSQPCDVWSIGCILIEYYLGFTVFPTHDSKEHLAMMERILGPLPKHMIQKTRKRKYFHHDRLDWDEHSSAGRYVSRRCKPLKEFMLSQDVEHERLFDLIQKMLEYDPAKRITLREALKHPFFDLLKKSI

[18] = molecular target: Cyclin-dependent kinase 2/cyclin E1 (Homo sapiens) (UniProt P24864+P24941); assay: Inhibition of human CDK2/Cyclin E at 0.1 uM incubated for 15 mins prior to substrate addition measured after 90 mins by P33-radiolabeled assay relative to control; type: protein-complex assay
HOS-TE85 = assay: Cytotoxicity against human MNNG-HOS cells after 72 hrs by resazurin/resorufin-based fluorescence assay; type: functional, cell-based; settings: HOS-TE85, 72 h
SK-BR-3 = assay: Cytotoxicity against human SK-BR-3 cells after 72 hrs by resazurin/resorufin-based fluorescence assay; type: functional, cell-based; settings: SK-BR-3, 72 h; how it was run: as §1
MDA-MB-468 = assay: Cytotoxicity against human MDA-MB-468 cells after 72 hrs by MTT assay; type: functional, cell-based; settings: MDA-MB-468, 72 h; how it was run: as §3
[19] = molecular target: Cyclin-dependent kinase 2 (Homo sapiens) (UniProt P24941); assay: Inhibition of CDK2-mediated Rb phosphorylation at Ser 807/811 in human NCI-H929 cells at […] after 24 hrs by immunoblotting analysis; type: cell-based
[20] = molecular target: CDK2/Cyclin A1 (Homo sapiens) (UniProt P24941+P78396); assay: Inhibition of human CDK2/Cyclin A1 at 0.1 uM incubated for 15 mins prior to substrate addition measured after 90 mins by P33-radiolabeled assay relative to control; type: protein-complex assay

## Nc1nc(Nc2ccc(S(N)(=O)=O)cc2)sc1C(=O)c1ccccc1[N+](=O)[O-]
CDK2/Cyclin A2 [1]
  IC50: 1.1 nM
BT-549
  IC50: > 10000 nM
[2]
  inhibition: 60%
[3]
  inhibition: 80%
CDK1/Cyclin A
  IC50: 7.6 nM
[4]
  inhibition: 85%
[5]
  inhibition: 80%
[6]
  inhibition: 90%
[7]
  IC50: > 10000 nM
[8]
  IC50: 16000 nM
A673 [9]
  IC50: 270 nM
CDK2/Cyclin A2 [10]
  IC50: 20 nM
[11]
  IC50: 1.5 nM
A673 [12]
  EC50: 410 nM
[13]
  inhibition: 80%
A673 [14]
  Activity: 196%
[15]
  IC50: 107 nM
NCI-H929
  Activity: 26%
[16]
  inhibition: 70%
[17]
  inhibition: 50%
[18]
  inhibition: 90%
HOS-TE85
  IC50: 3000 nM
SK-BR-3
  IC50: 490 nM
MDA-MB-468
  IC50: 300 nM
[19]
  inhibition: Active
[20]
  inhibition: 90%
